The values that follow come from ChEMBL document CHEMBL1148395, “Synthesis, biological properties, and molecular modeling investigations of novel 3,4-diarylpyrazolines as potent and selective CB(1) cannabinoid receptor antagonists” (J Med Chem, 2004).

SMILES strings stand for the structures.

The target of one series is Cannabinoid receptor 2 (Homo sapiens, UniProt P34972). The series is described as follows: Affinity to displace CP-55940 binding from Cannabinoid receptor 2 of human expressed in CHO cells. The format is cell-based. The method in brief: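 Bound and free ligand separated by glass-fibre filtration, filter radioactivity counted by liquid scintillation. IC50 values from at least two independent measurements combined and converted to Ki by Cheng-Prusoff.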

In series [1] the target is T1, Cannabinoid receptor 1 (Homo sapiens, UniProt P21554). The series is described as follows: Antagonistic activity towards cannabinoid receptor 1 expressed as [3H]Arachidonic acid release in CHO cells. The settings on record: read-out: pA2 (converted). Type of series: functional, cell-based.
Series [2] deals with T1, Cannabinoid receptor 1. The series is described as follows: biochemical. The format is cell-based, CHO.
The target of series [3] is Cannabinoid receptor 1 (Rattus norvegicus) (UniProt P20272). As to the kind of experiment: In vivo effective dose to antagonise cannabinoid receptor 1 agonist (CP-55940) induced hypotension in rat upon peroral administration. The format is functional, organism-based.
In series [4] the target is Cannabinoid receptor 1 (Mus musculus) (UniProt P47746). The series is described as follows: In vivo least effective dose required to antagonise cannabinoid receptor 1 agonist (WIN-55212) induced hypothermia in mouse upon peroral administration.
A short description of series [5]: Partition coefficient (logP). The format is physicochemical. The settings on record: octanol/water. The method in brief: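 n-Octanol/water partition measured by RP-HPLC following an OECD method. Mobile phase buffered at pH > 11 on an aluminum-based octadecyl stationary phase.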
Series [6] in a line: Mean percentage of compound transport through P-glycoprotein; expressed as p-glycoprotein affinity. Type of series: ADME. An outline of the steps:
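Human MDR1 P-glycoprotein transport across a monolayer of PK1 LLC MDR cells; compound added at 1 µg/mL to one side. Bottom-to-top and top-to-bottom transport measured; Pgp factor taken as the ratio of bottom-to-top to top-to-bottom transport, given as mean percentage of compound transported.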

The nature of series [7]: Mean percentage of compound transport through membrane; expressed as membrane transport. Type of series: ADME. An outline of the steps:
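Transport across a PK1 LLC MDR (human MDR1) cell monolayer with compound at 1 µg/mL added to one side. Membrane passage taken as the mean percentage of compound moved bottom-to-top and top-to-bottom at 3 h after addition.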

Cannabinoid receptor 2, sequence (P34972 whole entry): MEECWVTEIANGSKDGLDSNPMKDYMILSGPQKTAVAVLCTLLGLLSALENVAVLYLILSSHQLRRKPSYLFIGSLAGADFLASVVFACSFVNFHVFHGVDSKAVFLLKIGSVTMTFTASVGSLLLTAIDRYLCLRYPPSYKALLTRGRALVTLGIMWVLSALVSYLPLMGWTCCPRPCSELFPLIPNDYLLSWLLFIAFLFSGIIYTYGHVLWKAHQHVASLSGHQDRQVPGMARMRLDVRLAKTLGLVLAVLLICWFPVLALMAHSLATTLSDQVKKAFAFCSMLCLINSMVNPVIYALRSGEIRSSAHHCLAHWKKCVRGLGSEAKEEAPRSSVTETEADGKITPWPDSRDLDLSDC
Cannabinoid receptor 1 (Rattus norvegicus), sequence (P20272 whole entry): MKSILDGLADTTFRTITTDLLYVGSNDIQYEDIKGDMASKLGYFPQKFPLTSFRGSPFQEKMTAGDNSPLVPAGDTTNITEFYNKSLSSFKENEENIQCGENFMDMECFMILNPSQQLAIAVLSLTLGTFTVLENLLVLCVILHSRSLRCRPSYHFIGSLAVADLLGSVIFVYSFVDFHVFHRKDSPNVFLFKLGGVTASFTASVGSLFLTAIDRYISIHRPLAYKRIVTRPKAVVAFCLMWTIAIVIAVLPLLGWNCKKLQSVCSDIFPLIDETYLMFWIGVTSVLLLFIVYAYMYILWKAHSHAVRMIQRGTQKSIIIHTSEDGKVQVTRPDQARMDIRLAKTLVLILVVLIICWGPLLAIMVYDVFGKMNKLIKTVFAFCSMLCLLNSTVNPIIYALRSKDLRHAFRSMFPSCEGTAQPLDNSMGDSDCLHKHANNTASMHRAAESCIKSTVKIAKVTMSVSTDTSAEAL
Cannabinoid receptor 1 (Mus musculus), sequence (P47746 whole entry, looked up): as the sequence (P20272 whole entry) above, with E95D counted along it
T1 sequence (P21554 whole entry): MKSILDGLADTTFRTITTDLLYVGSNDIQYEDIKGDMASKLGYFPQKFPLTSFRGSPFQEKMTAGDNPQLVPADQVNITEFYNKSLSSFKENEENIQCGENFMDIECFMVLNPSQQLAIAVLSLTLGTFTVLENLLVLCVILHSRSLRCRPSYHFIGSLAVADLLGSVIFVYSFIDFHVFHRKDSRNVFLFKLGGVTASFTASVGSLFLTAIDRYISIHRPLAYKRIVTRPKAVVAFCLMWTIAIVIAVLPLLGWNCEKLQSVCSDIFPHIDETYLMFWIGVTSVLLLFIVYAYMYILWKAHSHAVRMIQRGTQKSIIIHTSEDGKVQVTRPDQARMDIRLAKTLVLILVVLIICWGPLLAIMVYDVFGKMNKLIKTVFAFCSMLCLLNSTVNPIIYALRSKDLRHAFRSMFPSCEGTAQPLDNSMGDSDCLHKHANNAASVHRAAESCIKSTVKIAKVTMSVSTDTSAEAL

What is called Ki is the dissociation constant of the complex between target and ligand, obtained from inhibition or displacement. `CN(C)/C(=N\S(=O)(=O)c1ccc(F)cc1)N1CC(c2ccccc2)C(c2ccc(Cl)cc2)=N1` (centres undefined): the inhibition constant Ki on Cannabinoid receptor 2 and on Cannabinoid receptor 1 [2] was over 1 µM in each case. The Kb on Cannabinoid receptor 1 [1] was over 0.0316 µM.
With `COc1ccc(S(=O)(=O)NC(=N)N2CC(c3ccccc3)C(c3ccc(Cl)cc3)=N2)cc1` (centres undefined), the Ki on Cannabinoid receptor 2 is over 1 µM; at Cannabinoid receptor 1 [2], 0.196 µM. The Kb on Cannabinoid receptor 1 [1] is 0.00501 µM.
On to `CN=C(NS(=O)(=O)c1ccc(C(F)(F)F)cc1)N1C[C@@H](c2ccccc2)C(c2ccc(Cl)cc2)=N1`, for which the Ki at Cannabinoid receptor 2 was over 1 µM; on Cannabinoid receptor 1 [2], 0.293 µM. The Kb at Cannabinoid receptor 1 [1] is 0.0316 µM.
Consider `N=C(NS(=O)(=O)c1ccc(F)cc1)N1CC(c2ccccc2)C(c2ccc(Cl)cc2)=N1` (centres undefined), for which the values for the Ki at Cannabinoid receptor 2 and at Cannabinoid receptor 1 [2] were over 1 µM and 0.0526 µM, respectively. Also, on Cannabinoid receptor 1 [1], the Kb is 0.001 µM.
For the compound `Cc1cc(C)c(S(=O)(=O)NC(=N)N2CC(c3ccccc3)C(c3ccc(Cl)cc3)=N2)c(C)c1` (centres undefined), the inhibition constant (Ki) is over 1 µM on Cannabinoid receptor 2 and 0.0242 µM on Cannabinoid receptor 1 [2]. Also, at Cannabinoid receptor 1 [1], the Kb was 0.000398 µM.
`CNC(=NS(=O)(=O)c1ccc(C(F)(F)F)cc1)N1CC(c2ccccc2)C(c2ccc(Cl)cc2)=N1` (centres undefined): the Ki at Cannabinoid receptor 2 is over 1 µM; on Cannabinoid receptor 1 [2], 0.221 µM. The Kb at Cannabinoid receptor 1 [1] was 0.000501 µM.
On the same counts, the results for `CNC(=NS(=O)(=O)c1cccc(Cl)c1)N1CC(c2ccccc2)C(c2ccc(Cl)cc2)=N1` (centres undefined) are over 1 µM, 0.0139 µM and 0.00251 µM.
Broadly, the ED50 is the dose at which the effect has come halfway, by size or by number of responders. Low values mean greater potency, high ones weaker potency. Regarding `Cc1ccc(S(=O)(=O)NC(=N)N2CC(c3ccccc3)C(c3ccc(Cl)cc3)=N2)cc1` (centres undefined), the inhibition constant (Ki) at Cannabinoid receptor 2 was over 1 µM; at Cannabinoid receptor 1 [2] it was 0.197 µM. In series [3], this compound came in with an ED50 of over 30 mg/kg. In addition, at Cannabinoid receptor 1 [1], the Kb was 0.00398 µM. In addition, the LED in series [4] was over 30 mg/kg.
`C/N=C(\NS(=O)(=O)c1ccc(C(F)(F)F)cc1)N1C[C@H](c2ccccc2)C(c2ccc(Cl)cc2)=N1`: the median effective dose (ED50) in series [3] is 2 mg/kg. The LED in series [4] was found to be 1 mg/kg.
Consider `C/N=C(\NS(=O)(=O)c1ccc(F)cc1)N1CC(c2ccccc2)C(c2ccc(Cl)cc2)=N1` (centres undefined), for which the Ki at Cannabinoid receptor 2 is over 1 µM; on Cannabinoid receptor 1 [2], 0.338 µM. Further, the Kb on Cannabinoid receptor 1 [1] was 0.00316 µM.
In general, logP refers to the decadic logarithm of the partition coefficient of the neutral form, usually between octanol and water. Turning to `NC(=NS(=O)(=O)c1ccc(Cl)cc1)N1CC(c2ccccc2)C(c2ccc(Cl)cc2)=N1` (centres undefined), the results for the Ki at Cannabinoid receptor 2 and on Cannabinoid receptor 1 [2] were over 1 µM and 0.0161 µM, respectively. The logP in series [5] came to 4.3. Besides, the Kb on Cannabinoid receptor 1 [1] was 0.000316 µM. Also, the Activity is given as 1.7 in series [6] and 7 in series [7].
Turning to `C/N=C(\NS(=O)(=O)c1c(C)cc(C)cc1C)N1CC(c2ccccc2)C(c2ccc(Cl)cc2)=N1` (centres undefined), the Kb at Cannabinoid receptor 1 [1] was 0.000398 µM. The compound also came in with a Ki at Cannabinoid receptor 1 [2] of 0.0542 µM.
As for `O=C(NS(=O)(=O)c1ccc(Cl)cc1)N1CC(c2ccccc2)C(c2ccc(Cl)cc2)=N1` (centres undefined), the Ki at Cannabinoid receptor 1 [2] is over 1 µM.
On to `C/N=C(\NS(=O)(=O)c1ccccc1Cl)N1CC(c2ccccc2)C(c2ccc(Cl)cc2)=N1` (centres undefined), for which the figures for the inhibition constant Ki on Cannabinoid receptor 2 and on Cannabinoid receptor 1 [2] were over 1 µM and 0.0754 µM, respectively. Further, on Cannabinoid receptor 1 [1], the Kb is 0.00501 µM.
For `C/N=C(\NS(=O)(=O)c1ccc(Cl)cc1)N1CC(c2ccccc2)C(c2ccc(F)cc2)=N1` (centres undefined), on Cannabinoid receptor 1 [1], the Kb was 0.0251 µM. This compound gave a Ki at Cannabinoid receptor 1 [2] of 0.214 µM.
Consider `CN(C)/C(=N\S(=O)(=O)c1ccc(Cl)cc1)N1CC(c2ccccc2)C(c2ccc(Cl)cc2)=N1` (centres undefined), for which the Ki was over 1 µM at Cannabinoid receptor 2 and 0.28 µM at Cannabinoid receptor 1 [2]. In series [3], the ED50 is over 30 mg/kg. The compound also registered a logP in series [5] of 4.8. Besides, the Kb at Cannabinoid receptor 1 [1] is 0.00316 µM. Besides, the results for the Activity in series [6] and in series [7] were 1.4 and 15.2, respectively.
For `CN=C(NS(=O)(=O)c1ccc(Cl)cc1)N1C[C@H](c2ccccc2)C(c2ccc(Cl)cc2)=N1` [IBIPINABANT], in series [5], the logP came to 4.8. Moreover, the Activity came out at 1.4 in series [6] and 14.8 in series [7].
As to `C/N=C(\NS(=O)(=O)c1ccc(C)cc1)N1CC(c2ccccc2)C(c2ccc(Cl)cc2)=N1` (centres undefined), at Cannabinoid receptor 1 [1], the Kb is 0.00251 µM.
In the case of `CN=C(NS(=O)(=O)c1ccc(Cl)cc1)N1CC(c2ccc(F)cc2)C(c2ccc(Cl)cc2)=N1` (centres undefined), the Ki on Cannabinoid receptor 1 [2] was determined as 0.584 µM.
Consider `C/N=C(\NC(=O)c1ccc(Cl)cc1)N1CC(c2ccccc2)C(c2ccc(Cl)cc2)=N1` (centres undefined), for which the Kb on Cannabinoid receptor 1 [1] is 0.002 µM. Moreover, affinity on Cannabinoid receptor 1 [2] was put at a Ki of 0.0706 µM.
`C/N=C(\NS(=O)(=O)c1ccc(Cl)cc1)N1C[C@@H](c2ccccc2)C(c2ccc(Cl)cc2)=N1` registered an ED50 in series [3] of over 30 mg/kg.
With `C/N=C(\NS(=O)(=O)c1cccc(C(F)(F)F)c1)N1CC(c2ccccc2)C(c2ccc(Cl)cc2)=N1` (centres undefined), the Ki on Cannabinoid receptor 2 is over 1 µM; on Cannabinoid receptor 1 [2], 0.0365 µM. Also, the Kb on Cannabinoid receptor 1 [1] was 0.000794 µM.
With `CN/C(=N\S(=O)(=O)c1ccc(Cl)cc1)N1CC(c2ccccc2)C(c2ccc(Cl)cc2)=N1` (centres undefined), in series [3], the median effective dose (ED50) is 15 mg/kg.
In series [3], `N=C(NS(=O)(=O)c1ccc(Cl)cc1)N1CC(c2ccccc2)C(c2ccc(Cl)cc2)=N1` (centres undefined) registered an ED50 of over 30 mg/kg. In series [4], this compound came in with an LED of over 30 mg/kg.
The compound `CN=C(NS(=O)(=O)c1ccc(Cl)cc1)N1CC(c2ccc(Cl)cc2)C(c2ccc(Cl)cc2)=N1` (centres undefined) came in with an inhibition constant (Ki) at Cannabinoid receptor 1 [2] of 0.255 µM.
As for `C/N=C(\NS(=O)(=O)c1ccc2ccccc2c1)N1CC(c2ccccc2)C(c2ccc(Cl)cc2)=N1` (centres undefined), the Kb at Cannabinoid receptor 1 [1] was 0.00316 µM. Besides, the affinity at Cannabinoid receptor 1 [2], expressed as Ki, was 0.0218 µM.
With `C/N=C(\NS(=O)(=O)c1ccc(C(F)(F)F)cc1)N1CC(c2ccccc2)C(c2ccc(Cl)cc2)=N1` (centres undefined), in series [3], the ED50 stood at 8.9 mg/kg. In series [4], the LED was determined as 3 mg/kg.
For the compound `CS/C(=N\S(=O)(=O)c1ccc(C(F)(F)F)cc1)N1CC(c2ccccc2)C(c2ccc(Cl)cc2)=N1` (centres undefined), the inhibition constant (Ki) at Cannabinoid receptor 2 was over 1 µM; at Cannabinoid receptor 1 [2], 0.0166 µM. Moreover, the Kb at Cannabinoid receptor 1 [1] is 0.0002 µM.
For `C/N=C(\NS(=O)(=O)c1ccc(C(F)(F)F)cc1)N1C[C@@H](c2ccccc2)C(c2ccc(Cl)cc2)=N1`, in series [3], the ED50 was over 30 mg/kg. Also, in series [4], the LED was over 30 mg/kg.
Regarding `CN/C(=N/S(=O)(=O)c1ccc(C(F)(F)F)cc1)N1C[C@H](c2ccccc2)C(c2ccc(Cl)cc2)=N1`, the Ki turned out to be 3.51 µM at Cannabinoid receptor 2 and 0.0359 µM on Cannabinoid receptor 1 [2]. Besides, the Kb on Cannabinoid receptor 1 [1] was 0.001 µM.
For `C/N=C(\NS(=O)(=O)c1ccccc1)N1CC(c2ccccc2)C(c2ccc(Cl)cc2)=N1` (centres undefined), the Kb at Cannabinoid receptor 1 [1] was 0.0316 µM. The compound also had a Ki at Cannabinoid receptor 1 [2] of 0.17 µM.
Take `CN=C(NS(=O)(=O)c1ccc(OC)cc1)N1CC(c2ccccc2)C(c2ccc(Cl)cc2)=N1` (centres undefined): the Kb at Cannabinoid receptor 1 [1] is 0.01 µM. This compound also displayed a Ki at Cannabinoid receptor 1 [2] of 0.0229 µM.
Compound `CN/C(=N\S(=O)(=O)c1ccc(Cl)cc1)N1C[C@H](c2ccccc2)C(c2ccc(Cl)cc2)=N1` displayed an ED50 in series [3] of 5.5 mg/kg.
